Data: ChEMBL document CHEMBL4406880, “Design, synthesis, and bioactivity of dihydropyrimidine derivatives as kinesin spindle protein inhibitors” (Bioorg Med Chem, 2019)

What was measured:
Type in all cases: functional
[1] = system: UACC-62; assay: Growth inhibition of human UACC62 cells incubated for 48 hrs by sulforhodamine B assay; details: UACC-62, 48 h
Procedure, shortened: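 NCI-60 five-dose SRB assay. Cells were exposed for 48 h to tenfold dilutions of 0.01, 0.1, 1, 10 and 100 µM, in RPMI 1640 with 5% FBS. Plates fixed with TCA at the time of drug addition served as the time-zero reference. GI50 is the concentration giving a 50% reduction in net growth. TGI is total growth inhibition. LC50 is a net 50% loss of the initial cells.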

[2] = system: SNB-75; assay: Cell cycle arrest in human SNB75 cells assessed as accumulation in S phase at 2 uM incubated for 24 hrs by propidium iodide based flow cytometry (reference value: 33.92 %)
Procedure, shortened: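 SNB-75 cells were exposed to 2 µM for 24 h at 37 °C, 5% CO2, then washed with PBS and fixed in 70% ethanol on ice for 15 min. They were stained 1 h at room temperature with 50 µg/mL propidium iodide, 0.1 mg/mL RNase A and 0.05% Triton X-100. DNA content was read by flow cytometry to give the % of cells in pre-G1, G0/G1, S and G2/M.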

[3] = system: UACC-257; assay: Growth inhibition of human UACC257 cells assessed as cell viability at 100 uM incubated for 48 hrs by sulforhodamine B assay; details: UACC-257, 48 h, read-out: Activity
[4] = system: SK-MEL-2; assay: Growth inhibition of human SK-MEL-2 cells assessed as cell viability at 100 uM incubated for 48 hrs by sulforhodamine B assay; details: SK-MEL-2, 48 h, read-out: Activity
[5] = system: SF-295; assay: Growth inhibition of human SF295 cells assessed as cell viability at 100 uM incubated for 48 hrs by sulforhodamine B assay; details: SF-295, 48 h, read-out: Activity
[6] = system: SF-268; assay: Growth inhibition of human SF268 cells assessed as cell viability at 100 uM incubated for 48 hrs by sulforhodamine B assay; details: SF-268, 48 h, read-out: Activity
[7] = system: NCI-H226; assay: Growth inhibition of human NCI-H226 cells assessed as cell viability at 100 uM incubated for 48 hrs by sulforhodamine B assay; details: NCI-H226, 48 h, read-out: Activity
[8] = system: HOP-92; assay: Growth inhibition of human HOP92 cells assessed as cell viability at 100 uM incubated for 48 hrs by sulforhodamine B assay; details: HOP-92, 48 h, read-out: Activity
[9] = system: Hs-578T; assay: Growth inhibition of human Hs 578T cells assessed as cell viability at 1 uM incubated for 48 hrs by sulforhodamine B assay; details: read-out: Activity
[10] = system: SK-MEL-28; assay: Growth inhibition of human SK-MEL-28 cells assessed as cell viability at 1 uM incubated for 48 hrs by sulforhodamine B assay; details: SK-MEL-28, 48 h, read-out: Activity
[11] = system: U-251; assay: Growth inhibition of human U251 cells assessed as cell viability at 1 uM incubated for 48 hrs by sulforhodamine B assay; details: U-251, 48 h, read-out: Activity
[12] = system: HCC 2998; assay: Growth inhibition of human HCC2998 cells assessed as cell viability at 1 uM incubated for 48 hrs by sulforhodamine B assay; details: HCC 2998, 48 h, read-out: Activity
[13] = system: A549; assay: Growth inhibition of human A549/ATCC cells assessed as cell viability at 1 uM incubated for 48 hrs by sulforhodamine B assay; details: A549, 48 h, read-out: Activity
Procedure, shortened: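 NCI-60 five-dose mode: five tenfold dilutions (0.01, 0.1, 1, 10, 100 µM) are applied for 48 h to cells in RPMI 1640 with 5% FBS at 37 °C. Endpoint is TCA fixation with sulforhodamine B read at 515 nm. % growth comes from the 0 h and control absorbances. GI50 is the concentration giving a 50% reduction in net cell growth.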

[14] = system: DU-145; assay: Growth inhibition of human DU145 cells assessed as cell viability at 0.1 uM incubated for 48 hrs by sulforhodamine B assay; details: DU-145, 48 h, read-out: Activity
[15] = system: SNB-19; assay: Growth inhibition of human SNB19 cells assessed as cell viability at 0.1 uM incubated for 48 hrs by sulforhodamine B assay; details: SNB-19, 48 h, read-out: Activity
[16] = system: SF-295; assay: Growth inhibition of human SF295 cells assessed as cell viability at 0.1 uM incubated for 48 hrs by sulforhodamine B assay; details: SF-295, 48 h, read-out: Activity
[17] = system: KM12; assay: Growth inhibition of human KM12 cells assessed as cell viability at 0.1 uM incubated for 48 hrs by sulforhodamine B assay; details: KM12, 48 h, read-out: Activity
[18] = system: HCT-15; assay: Growth inhibition of human HCT15 cells assessed as cell viability at 0.1 uM incubated for 48 hrs by sulforhodamine B assay; details: HCT-15, 48 h, read-out: Activity
[19] = system: NCI-H522; assay: Growth inhibition of human NCI-H522 cells assessed as cell viability at 0.1 uM incubated for 48 hrs by sulforhodamine B assay; details: NCI-H522, 48 h, read-out: Activity
[20] = system: K562; assay: Growth inhibition of human K562 cells assessed as cell viability at 0.1 uM incubated for 48 hrs by sulforhodamine B assay; details: K562, 48 h, read-out: Activity
[21] = system: UO-31; assay: Growth inhibition of human UO31 cells assessed as cell viability at 0.001 uM incubated for 48 hrs by sulforhodamine B assay relative to control; details: UO-31, 48 h, read-out: Activity
[22] = system: TK-10; assay: Growth inhibition of human TK10 cells assessed as cell viability at 0.001 uM incubated for 48 hrs by sulforhodamine B assay relative to control; details: TK-10, 48 h, read-out: Activity
[23] = system: CAKI-1; assay: Growth inhibition of human Caki1 cells assessed as cell viability at 0.001 uM incubated for 48 hrs by sulforhodamine B assay relative to control; details: CAKI-1, 48 h, read-out: Activity
[24] = system: SK-OV-3; assay: Growth inhibition of human SKOV3 cells assessed as cell viability at 0.001 uM incubated for 48 hrs by sulforhodamine B assay relative to control; details: SK-OV-3, 48 h, read-out: Activity
[25] = system: NCI/ADR-RES; assay: Growth inhibition of human NCI/ADR-RES cells assessed as cell viability at 0.001 uM incubated for 48 hrs by sulforhodamine B assay relative to control; details: read-out: Activity
[26] = system: SF-268; assay: Growth inhibition of human SF268 cells assessed as cell viability at 0.001 uM incubated for 48 hrs by sulforhodamine B assay relative to control; details: SF-268, 48 h, read-out: Activity
[27] = system: KM12; assay: Growth inhibition of human KM12 cells assessed as cell viability at 0.001 uM incubated for 48 hrs by sulforhodamine B assay relative to control; details: KM12, 48 h, read-out: Activity
[28] = system: HOP-62; assay: Growth inhibition of human HOP62 cells assessed as cell viability at 0.001 uM incubated for 48 hrs by sulforhodamine B assay relative to control; details: HOP-62, 48 h, read-out: Activity

CC1=C(C(=O)OCc2ccccc2)C(c2ccc3c(c2)OCO3)n2c(nc3ccccc32)N1 (racemic)
GI50 ([1]; read-out: GI50): 380 nM
CC50 ([1]; read-out: LC50 (the source's name)): > 100 µM
TGI ([1]; read-out: TGI): > 100 µM
GI50 ([1]; read-out: pGI50 (converted)): 380 nM
CC50 ([1]; read-out: pLC50 (the source's name) (converted)): > 100 µM
TGI ([1]; read-out: pTGI): > 100 µM
Activity [2]: 27.89%
viability at 100 µM [3]: 46%
viability at 100 µM [4]: 37%
viability at 100 µM [5]: 8%
viability at 100 µM [6]: 9%
viability at 100 µM [7]: 64%
viability at 100 µM [8]: 53%
viability at 1 µM [9]: 5%
viability at 1 µM [10]: 63%
viability at 1 µM [11]: 26%
viability at 1 µM [12]: 59%
viability at 1 µM [13]: 40%
viability at 0.1 µM [14]: 109%
viability at 0.1 µM [15]: 95%
viability at 0.1 µM [16]: 87%
viability at 0.1 µM [17]: 86%
viability at 0.1 µM [18]: 84%
viability at 0.1 µM [19]: 57%
viability at 0.1 µM [20]: 82%
viability at 0.001 µM [21]: 86%
viability at 0.001 µM [22]: 92%
viability at 0.001 µM [23]: 83%
viability at 0.001 µM [24]: 99%
viability at 0.001 µM [25]: 93%
viability at 0.001 µM [26]: 91%
viability at 0.001 µM [27]: 91%
viability at 0.001 µM [28]: 91%
